According to ChEMBL document CHEMBL1151448, “Comparative antianaerobic activities of doripenem determined by MIC and time-kill analysis” (2008):
Activity calls are given as the source filed them.

How the values were obtained:
[1] = system: Paeniclostridium sordellii; test: Antimicrobial activity against Clostridium sordellii isolated from intra-abdominal infection and pelvic inflammatory disease patients after 48 hrs by agar dilution method; type: functional; conditions: Paraclostridium sordellii
How it was run: (§1)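 CLSI agar dilution on brucella blood agar supplemented with laked sheep blood, hemin and vitamin K. Inocula of about 1 × 10^5 CFU/spot were applied by Steers replicator, and plates were incubated 48 h at 35°C in an anaerobic glove box. MIC was the concentration giving marked growth reduction versus the anaerobic control plate. QC strains were included each run, and β-lactamase was detected by Cefinase disk.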

Clostridioides difficile [2] = test: Antimicrobial activity against Clostridium difficile isolated from intra-abdominal infection and pelvic inflammatory disease patients after 48 hrs by agar dilution method; type: functional; how it was run: as §1
Fusobacterium varium = test: Antimicrobial activity against Fusobacterium varium isolated from intra-abdominal infection and pelvic inflammatory disease patients after 48 hrs by agar dilution method; type: functional; how it was run: as §1
Prevotella intermedia [3] = test: Antimicrobial activity against beta lactamase-positive Prevotella intermedia isolated from intra-abdominal infection and pelvic inflammatory disease patients after 48 hrs by agar dilution method; type: functional; how it was run: as §1
[Clostridium] innocuum = Antimicrobial activity against Clostridium innocuum isolated from intra-abdominal infection and pelvic inflammatory disease patients after 48 hrs by agar dilution method; type: functional; how it was run: as §1
Bacteroides fragilis = test: Bactericidal activity against beta lactamase-positive Bacteroides fragilis isolated from intra-abdominal infection and pelvic inflammatory disease patients assessed as bacterial killing at MIC after 24 hrs by time kill analysis; type: functional
How it was run: (§2)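 Macrodilution time-kill in prereduced brucella broth with 5% laked horse blood, hemin 5 μg/ml and vitamin K1 1 μg/ml, at final inoculum 10^6–10^7 CFU/ml. […] Viable counts were taken at 6, 12, 24 and 48 h on plates incubated 48 h anaerobically. 99.9% kill was taken as bactericidal.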

Porphyromonas levii = test: Antimicrobial activity against Porphyromonas levii isolated from intra-abdominal infection and pelvic inflammatory disease patients after 48 hrs by agar dilution method; type: functional; how it was run: as §1
Prevotella disiens = test: Antimicrobial activity against beta lactamase-positive Prevotella disiens isolated from intra-abdominal infection and pelvic inflammatory disease patients after 48 hrs by agar dilution method; type: functional; how it was run: as §1
Finegoldia magna [4] = test: Bactericidal activity against beta lactamase-positive Finegoldia magna isolated from intra-abdominal infection and pelvic inflammatory disease patients assessed as bacterial killing at 2 times MIC after 48 hrs by time kill analysis; type: functional
How it was run: (§3)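 Anaerobic macrodilution time-kill. Inoculum from brucella blood plates, prepared and diluted in prereduced brucella broth inside the anaerobe chamber. Final 10^6 to 10^7 CFU/ml in prereduced brucella broth with 5% laked horse blood cells, 5 μg/ml hemin and 1 μg/ml vitamin K1. […] Shaken at 35°C for 48 h. Viable counts taken at 6, 12, 24 and 48 h. 99.9% kill taken as bactericidal.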

Anaerococcus tetradius = test: Antimicrobial activity against Anaerococcus tetradius isolated from intra-abdominal infection and pelvic inflammatory disease patients after 48 hrs by agar dilution method; type: functional; how it was run: as §1
[5] = system: Paraclostridium bifermentans; test: Antimicrobial activity against Clostridium bifermentans isolated from intra-abdominal infection and pelvic inflammatory disease patients after 48 hrs by agar dilution method; type: functional; how it was run: as §1
[6] = system: Bacteroides thetaiotaomicron; test: Bactericidal activity against beta lactamase-positive Bacteroides thetaiotaomicron isolated from intra-abdominal infection and pelvic inflammatory disease patients assessed as bacterial killing at 2 times MIC after 48 hrs by time kill analysis; type: functional; how it was run: as §2
Prevotella intermedia [7] = test: Bactericidal activity against beta lactamase-positive Prevotella intermedia isolated from intra-abdominal infection and pelvic inflammatory disease patients assessed as bacterial killing at 2 times MIC after 48 hrs by time kill analysis; type: functional; how it was run: as §3
Clostridioides difficile [8] = test: Antimicrobial activity against Clostridium difficile isolated from intra-abdominal infection and pelvic inflammatory disease patients after 48 hrs by time kill analysis; type: functional
How it was run: (§4)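 Macrodilution in prereduced brucella broth with 5% laked horse blood cells, 5 μg/ml hemin and 1 μg/ml vitamin K1. Final inoculum 10^6 to 10^7 CFU/ml, prepared inside the anaerobe chamber. Vials incubated 48 h at 35°C in a shaking water bath. MIC read by inspecting the time-kill tubes, alongside an antibiotic-free growth control.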

Thomasclavelia ramosa = test: Antimicrobial activity against Clostridium ramosum isolated from intra-abdominal infection and pelvic inflammatory disease patients after 48 hrs by agar dilution method; type: functional; how it was run: as §1
[9] = system: Bacteroides thetaiotaomicron; test: Bactericidal activity against beta lactamase-positive Bacteroides thetaiotaomicron isolated from intra-abdominal infection and pelvic inflammatory disease patients assessed as bacterial killing at MIC after 24 hrs by time kill analysis; type: functional; how it was run: as §2
[10] = system: Peptoniphilus asaccharolyticus; test: Antimicrobial activity against Peptoniphilus asaccharolyticus isolated from intra-abdominal infection and pelvic inflammatory disease patients after 48 hrs by agar dilution method; type: functional; how it was run: as §1
Prevotella nigrescens = test: Antimicrobial activity against beta lactamase-positive Prevotella nigrescens isolated from intra-abdominal infection and pelvic inflammatory disease patients after 48 hrs by agar dilution method; type: functional; how it was run: as §1
Parvimonas micra = test: Antimicrobial activity against Micromonas micros isolated from intra-abdominal infection and pelvic inflammatory disease patients after 48 hrs by agar dilution method; type: functional; how it was run: as §1
Clostridium perfringens [11] = test: Bactericidal activity against Clostridium perfringens isolated from intra-abdominal infection and pelvic inflammatory disease patients assessed as bacterial killing at MIC after 24 hrs by time kill analysis; type: functional
How it was run: (§5)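 Time-kill in prereduced brucella broth with 5% laked horse blood cells, hemin and vitamin K1. […] Viable counts taken at 6, 12, 24 and 48 h, plates incubated 48 h anaerobically. Kill scored as 90%, 99% or 99.9%; 99.9% defines bactericidal.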

Clostridioides difficile [12] = test: Bactericidal activity against Clostridium difficile isolated from intra-abdominal infection and pelvic inflammatory disease patients assessed as 99.9% bacterial killing at 2 times MIC after 48 hrs by time kill analysis; type: functional, organism-based; how it was run: as §2
Clostridium perfringens [13] = test: Bactericidal activity against Clostridium perfringens isolated from intra-abdominal infection and pelvic inflammatory disease patients assessed as bacterial killing at 2 times MIC after 48 hrs by time kill analysis; type: functional; how it was run: as §5
Finegoldia magna [14] = test: Bactericidal activity against beta lactamase-positive Finegoldia magna isolated from intra-abdominal infection and pelvic inflammatory disease patients assessed as bacterial killing at MIC after 24 hrs by time kill analysis; type: functional; how it was run: as §3
Clostridium perfringens [15] = test: Antimicrobial activity against Clostridium perfringens isolated from intra-abdominal infection and pelvic inflammatory disease patients after 48 hrs by time kill analysis; type: functional; how it was run: as §4
[16] = system: Bacteroides thetaiotaomicron; test: Antimicrobial activity against beta lactamase-positive Bacteroides thetaiotaomicron isolated from intra-abdominal infection and pelvic inflammatory disease patients after 48 hrs by agar dilution method; type: functional; how it was run: as §1
[17] = system: Parabacteroides distasonis; test: Antimicrobial activity against beta lactamase-positive Bacteroides distasonis isolated from intra-abdominal infection and pelvic inflammatory disease patients after 48 hrs by agar dilution method; type: functional; how it was run: as §1
Anaerococcus prevotii = test: Antimicrobial activity against Anaerococcus prevotii isolated from intra-abdominal infection and pelvic inflammatory disease patients after 48 hrs by agar dilution method; type: functional; how it was run: as §1
Finegoldia magna [18] = test: Antimicrobial activity against Finegoldia magna isolated from intra-abdominal infection and pelvic inflammatory disease patients after 48 hrs by agar dilution method; type: functional; how it was run: as §1
Prevotella intermedia [19] = test: Bactericidal activity against beta lactamase-positive Prevotella intermedia isolated from intra-abdominal infection and pelvic inflammatory disease patients assessed as bacterial killing at MIC after 24 hrs by time kill analysis; type: functional; how it was run: as §3

C[C@@H](O)[C@H]1C(=O)N2C(C(=O)O)=C(S[C@@H]3CN[C@H](CNS(N)(=O)=O)C3)[C@H](C)[C@H]12 [DORIPENEM]
0.03 µg/mL: MIC [1] | MIC50 (Prevotella intermedia [3]) | MIC (Porphyromonas levii) | MIC50 (Anaerococcus tetradius) | MIC90 [10] | MIC50 (Prevotella nigrescens) | MIC (Clostridium perfringens [15]) | MIC (Anaerococcus prevotii)
inactive: Activity (Clostridioides difficile [12])
99%: Activity (Finegoldia magna [4]) | Activity [6] | Activity (Prevotella intermedia [7]) | Activity (Clostridium perfringens [13])
≤ 0.016 µg/mL: MIC [10] | MIC50 [10] | MIC (Parvimonas micra) | MIC50 (Parvimonas micra)
0.25 µg/mL: MIC [16] | MIC50 [16]
0.06 µg/mL: MIC50 (Prevotella disiens) | MIC [5] | MIC90 (Prevotella nigrescens) | MIC90 (Parvimonas micra) | MIC (Finegoldia magna [18]) | MIC50 (Finegoldia magna [18])
90%: Activity (Bacteroides fragilis) | Activity [9] | Activity (Clostridium perfringens [11]) | Activity (Finegoldia magna [14]) | Activity (Prevotella intermedia [19])
1 µg/mL: MIC ([Clostridium] innocuum) | MIC50 ([Clostridium] innocuum) | MIC (Clostridioides difficile [8]) | MIC90 [17]
0.125 µg/mL: MIC50 (Fusobacterium varium) | MIC90 (Fusobacterium varium) | MIC90 (Prevotella intermedia [3]) | MIC90 (Prevotella disiens) | MIC90 (Finegoldia magna [18])
2 µg/mL: MIC50 (Clostridioides difficile [2])
0.5 µg/mL: MIC (Thomasclavelia ramosa) | MIC50 (Thomasclavelia ramosa) | MIC90 [16] | MIC50 [17]
4 µg/mL: MIC90 (Clostridioides difficile [2])

C[C@@H](O)[C@H]1C(=O)N2C(C(=O)O)=C(S[C@@H]3CN[C@H](C(=O)Nc4cccc(C(=O)O)c4)C3)[C@H](C)[C@H]12
2 µg/mL: MIC ([Clostridium] innocuum) | MIC50 ([Clostridium] innocuum)
0.125 µg/mL: MIC90 (Fusobacterium varium) | MIC [5] | MIC90 (Parvimonas micra) | MIC (Clostridium perfringens [15])
inactive: Activity (Clostridioides difficile [12])
90%: Activity (Bacteroides fragilis) | Activity [9] | Activity (Clostridium perfringens [11]) | Activity (Finegoldia magna [14]) | Activity (Prevotella intermedia [19])
0.5 µg/mL: MIC [16] | MIC50 [16] | MIC [17] | MIC50 [17]
0.25 µg/mL: MIC90 (Prevotella intermedia [3]) | MIC90 (Prevotella disiens)
≤ 0.016 µg/mL: MIC (Porphyromonas levii) | MIC [10] | MIC50 [10] | MIC (Anaerococcus prevotii)
0.03 µg/mL: MIC [1] | MIC50 (Prevotella intermedia [3]) | MIC50 (Prevotella nigrescens) | MIC50 (Parvimonas micra)
1 µg/mL: MIC (Thomasclavelia ramosa) | MIC50 (Thomasclavelia ramosa) | MIC90 [16] | MIC90 [17]
8 µg/mL: MIC90 (Clostridioides difficile [2])
99%: Activity (Finegoldia magna [4]) | Activity [6] | Activity (Prevotella intermedia [7]) | Activity (Clostridium perfringens [13])
0.06 µg/mL: MIC (Fusobacterium varium) | MIC50 (Fusobacterium varium) | MIC50 (Prevotella disiens) | MIC (Anaerococcus tetradius) | MIC50 (Anaerococcus tetradius) | MIC90 [10] | MIC90 (Prevotella nigrescens) | MIC50 (Finegoldia magna [18]) | MIC90 (Finegoldia magna [18])
4 µg/mL: MIC (Clostridioides difficile [2]) | MIC50 (Clostridioides difficile [2]) | MIC (Clostridioides difficile [8])
